How the values were obtained:
[1] = biological target: T1, Amine oxidase [flavin-containing] B (Homo sapiens, UniProt P27338); experiment: Inhibition of human MAO-B expressed in baculovirus infected insect cell membranes using kynuramine as substrate preincubated for 30 mins followed by substrate addition measured after 15 to 20 mins by discontinuous fluorimetric method
T1 sequence (P27338 whole entry): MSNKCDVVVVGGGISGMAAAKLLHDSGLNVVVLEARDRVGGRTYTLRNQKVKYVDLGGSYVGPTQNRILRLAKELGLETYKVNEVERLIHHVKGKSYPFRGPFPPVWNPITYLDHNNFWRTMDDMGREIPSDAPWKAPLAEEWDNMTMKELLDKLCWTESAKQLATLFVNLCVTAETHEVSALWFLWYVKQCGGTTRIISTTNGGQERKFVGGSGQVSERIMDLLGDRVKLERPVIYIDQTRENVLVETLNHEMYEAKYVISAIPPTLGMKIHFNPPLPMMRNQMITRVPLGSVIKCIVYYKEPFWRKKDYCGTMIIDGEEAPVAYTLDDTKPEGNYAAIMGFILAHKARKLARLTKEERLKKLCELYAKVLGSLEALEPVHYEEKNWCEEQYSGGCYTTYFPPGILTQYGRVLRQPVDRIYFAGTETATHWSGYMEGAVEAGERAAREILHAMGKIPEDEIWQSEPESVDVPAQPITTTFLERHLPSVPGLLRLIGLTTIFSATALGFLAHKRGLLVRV

[2] = biological target: T1, Amine oxidase [flavin-containing] B; experiment: Inhibition of human MAO-B expressed in baculovirus infected insect cell membranes at 10 uM using kynuramine as substrate by continuous spectrophotometric method relative to control
[3] = biological target: T2, Amine oxidase [flavin-containing] A (Homo sapiens, UniProt P21397); experiment: Inhibition of human MAO-A expressed in baculovirus infected insect cell membranes using kynuramine as substrate after 15 to 20 mins by discontinuous fluorimetric method
T2 sequence (P21397 whole entry): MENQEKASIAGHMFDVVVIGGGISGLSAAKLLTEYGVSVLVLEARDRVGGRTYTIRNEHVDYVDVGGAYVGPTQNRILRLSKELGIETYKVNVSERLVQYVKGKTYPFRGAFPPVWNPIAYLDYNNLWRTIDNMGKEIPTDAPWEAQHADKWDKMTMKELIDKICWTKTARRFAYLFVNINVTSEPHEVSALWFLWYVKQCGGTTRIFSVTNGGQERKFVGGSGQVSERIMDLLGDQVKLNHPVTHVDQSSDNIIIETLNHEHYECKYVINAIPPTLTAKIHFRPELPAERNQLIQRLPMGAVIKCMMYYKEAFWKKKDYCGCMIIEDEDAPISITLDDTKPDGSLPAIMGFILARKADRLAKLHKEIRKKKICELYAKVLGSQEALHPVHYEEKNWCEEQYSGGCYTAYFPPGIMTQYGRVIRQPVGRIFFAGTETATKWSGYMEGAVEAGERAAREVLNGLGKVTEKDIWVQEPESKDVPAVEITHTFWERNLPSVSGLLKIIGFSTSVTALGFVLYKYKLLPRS
How it was run: (§1)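 Human recombinant membrane-bound MAO A and MAO B were tested with inhibitor at 0.001–100 µM and kynuramine at 2×KM. Conditions were 50 mM potassium phosphate, pH 7.4, 20 min at 37°C, no preincubation, with NaOH stop and fluorimetric 4-hydroxyquinoline read-out. IC50 came from a three-parameter log-inhibitor fit with the bottom fixed at zero, from at least three independent experiments in at least duplicate. SI = IC50 MAO A / IC50 MAO B.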

[4] = biological target: T1, Amine oxidase [flavin-containing] B; experiment: Reversible inhibition of human MAO-B expressed in baculovirus infected insect cell membranes using excess of kynuramine substrate preincubated for 30 to 60 mins followed by 50 fold compound dilution by fluorimetric method
How it was run: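 MAO B (10 ng/µL) was preincubated with inhibitor at 10× IC50 for 0, 30 or 60 min at 37°C. […] Residual activity was measured fluorimetrically at saturating kynuramine (10×KM), as % of the matched no-inhibitor control. Data are from at least two independent experiments in duplicate, global fit.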

[5] = biological target: T1, Amine oxidase [flavin-containing] B; experiment: Inhibition of human MAO-B expressed in baculovirus infected insect cell membranes using kynuramine as substrate after 15 to 20 mins by discontinuous fluorimetric method
Histamine H3 receptor [6] = biological target: T3, Histamine H3 receptor (Homo sapiens, UniProt Q9Y5N1); experiment: Displacement of [3H]-N-alpha-methylhistamine from human H3R expressed in HEK293 cell membranes after 90 mins by liquid scintillation counting method
How it was run: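 Membranes (20 µg) from HEK-293 cells stably expressing human H3R were incubated with 2 nM [3H]-N-α-methylhistamine and at least seven test concentrations. Incubation was 90 min at room temperature, with shaking, in 75 mM Tris/HCl (pH 7.4), 12.5 mM MgCl2 and 100 mM NaCl. Nonspecific binding used 10 µM pitolisant. Counting was by liquid scintillation; Ki came from Cheng-Prusoff on one-site competition fits, at least in duplicate.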

Homo sapiens = species: Homo sapiens; experiment: Selectivity index, ratio of IC50 for human MAO-A expressed in baculovirus infected insect cell membranes without preincubation with enzyme to IC50 for human MAO-B expressed in baculovirus infected insect cell membranes without preincubation with enzyme; how it was run: as §1
[7] = biological target: T2, Amine oxidase [flavin-containing] A; experiment: Inhibition of human MAO-A expressed in baculovirus infected insect cell membranes at 10 uM using kynuramine as substrate by continuous spectrophotometric method relative to control
[8] = biological target: T1, Amine oxidase [flavin-containing] B; experiment: Inhibition of human MAO-B expressed in baculovirus infected insect cell membranes at 5 uM using kynuramine as substrate after 15 to 20 mins by discontinuous fluorimetric method relative to control
How it was run: (§2)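 Single-point screen (10, 2 or 5 µM) on human recombinant membrane-bound MAO A or MAO B. Kynuramine was used at 2×KM (KM 30 µM for MAO A, 20 µM for MAO B) in 50 mM potassium phosphate, pH 7.4, 37°C for 20 min, started with enzyme and stopped with 2 N NaOH. 4-Hydroxyquinoline was read fluorimetrically (Ex 320, Em 405 nm) as % of no-inhibitor control; at least two independent experiments in duplicate.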

Histamine H3 receptor [9] = biological target: T3, Histamine H3 receptor; experiment: Displacement of [125I]iodoproxyfan from human H3R expressed in CHOK1 cell membranes after 60 mins by gamma counting method
[10] = biological target: T1, Amine oxidase [flavin-containing] B; experiment: Inhibition of human MAO-B expressed in baculovirus infected insect cell membranes at 2 uM using kynuramine as substrate after 15 to 20 mins by discontinuous fluorimetric method relative to control; how it was run: as §2

T3 sequence (Q9Y5N1 whole entry): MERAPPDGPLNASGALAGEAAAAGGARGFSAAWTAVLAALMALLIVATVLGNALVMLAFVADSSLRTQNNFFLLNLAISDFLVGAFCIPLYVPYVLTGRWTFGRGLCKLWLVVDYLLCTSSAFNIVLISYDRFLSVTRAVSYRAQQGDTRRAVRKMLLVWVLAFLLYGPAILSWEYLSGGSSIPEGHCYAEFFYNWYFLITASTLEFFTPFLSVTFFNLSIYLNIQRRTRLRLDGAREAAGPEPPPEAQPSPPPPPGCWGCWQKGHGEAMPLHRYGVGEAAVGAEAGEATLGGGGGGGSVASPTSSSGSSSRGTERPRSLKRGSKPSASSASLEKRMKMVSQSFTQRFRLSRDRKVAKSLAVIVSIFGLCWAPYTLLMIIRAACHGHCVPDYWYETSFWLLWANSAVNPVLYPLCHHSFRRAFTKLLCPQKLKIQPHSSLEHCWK

| Structure (SMILES) | IC50 [1] [µM] | inhibition at 10 µM [2] [%] | IC50 [3] [µM] | inhibition (INH) [4] | IC50 [5] [µM] | Ki (Histamine H3 receptor [6]) [µM] | Ratio IC50 (Homo sapiens) | inhibition at 10 µM [7] [%] | inhibition at 5 µM [8] [%] | Ki (Histamine H3 receptor [9]) [µM] | inhibition at 2 µM [10] [%] |
| --- | --- | --- | --- | --- | --- | --- | --- | --- | --- | --- | --- |
| O=C1/C(=C/c2ccc(OCCCN3CCCCC3)cc2)Cc2cc(F)ccc21 | 0.541 | 76 to 100 | 9.18 | Active | 1.93 | 0.0022 | 4.8 | – | – | – | – |
| O=C1/C(=C/c2ccccc2)Cc2ccc(OCCCN3CCCCC3)cc21 | – | 51 to 75 | – | – | – | 0.039 | – | ≤ 25 | – | – | – |
| O=C1CCc2cc(OCCCN3CCCCC3)ccc21 | – | 26 to 50 | – | – | – | 0.159 | – | ≤ 25 | – | – | – |
| O=C1/C(=C/c2ccccc2)Cc2ccc(OCCN3CCCCC3)cc21 | – | 76 to 100 | – | – | – | 0.696 | – | ≤ 25 | – | – | – |
| O=C1CCc2ccc(OCCN3CCCC3)cc21 | – | 26 to 50 | – | – | – | 6.12 | – | ≤ 25 | – | – | – |
| O=C1CCc2cc(OCCN3CCCCC3)ccc21 | – | 26 to 50 | – | – | – | 0.205 | – | ≤ 25 | – | – | – |
| O=C(c1ccc(OCCCN2CCCCC2)cc1)C1CC1 | – | – | > 50 | – | 3.88 | 0.011 | > 12 | – | – | 0.0016 | – |
| O=C1/C(=C/c2ccc(OCCCN3CCCCC3)cc2)Cc2ccc(OCc3ccc(Br)cc3)cc21 | 0.232 | – | 5.51 | Active | 1.46 | 0.032 | 3.7 | – | – | – | 51 to 75 |

Continued by falling Ki (Histamine H3 receptor [6]), values first:

| IC50 [1] [µM] | inhibition at 10 µM [2] [%] | IC50 [3] [µM] | inhibition (INH) [4] | IC50 [5] [µM] | Ki (Histamine H3 receptor [6]) [µM] | Ratio IC50 (Homo sapiens) | inhibition at 10 µM [7] [%] | inhibition at 5 µM [8] [%] | Ki (Histamine H3 receptor [9]) [µM] | inhibition at 2 µM [10] [%] | Structure (SMILES) |
| --- | --- | --- | --- | --- | --- | --- | --- | --- | --- | --- | --- |
| – | ≤ 25 | – | – | – | 0.345 | – | 26 to 50 | – | – | – | O=C1CCc2cc(OCCN3CCCC3)ccc21 |
| – | 51 to 75 | – | – | – | 0.304 | – | ≤ 25 | – | – | – | O=C1CCc2ccc(OCCCN3CCCCC3)cc21 |
| – | 51 to 75 | – | – | – | 0.033 | – | ≤ 25 | – | – | – | COc1ccc2c(c1)C/C(=C\c1ccc(OCCCN3CCCCC3)cc1)C2=O |
| – | 51 to 75 | – | – | – | 0.011 | – | 51 to 75 | – | – | – | COc1ccc2c(c1)C(=O)/C(=C/c1ccc(OCCCN3CCCCC3)cc1)C2 |
| 0.262 | – | > 10 | Active | 0.276 | 0.0065 | > 36 | – | 76 to 100 | – | – | O=C1/C(=C/c2ccc(OCCCN3CCCCC3)cc2)Cc2cc(OCc3ccc(Br)cc3)ccc21 |
| – | 51 to 75 | – | – | – | 0.0039 | – | ≤ 25 | – | – | – | O=C1/C(=C/c2ccccc2)Cc2cc(OCCCN3CCCCC3)ccc21 |
| – | 51 to 75 | – | – | – | 0.0021 | – | ≤ 25 | – | – | – | O=C1/C(=C/c2ccc(OCCCN3CCCCC3)cc2)Cc2ccccc21 |

Source: ChEMBL document CHEMBL4196042, “Novel indanone derivatives as MAO B/H3R dual-targeting ligands for treatment of Parkinson's disease” (Eur J Med Chem, 2018)
